Most compounds without a hit are left out; they make up all but 3.8% or so of the library.
KCNK3 block: human KCNK3 channel inhibitors, primary screen, CHO cells, FluxOR thallium flux, B-score. Potassium channel subfamily K member 3 (Homo sapiens), O14649. FluxOR fluorescence; active compounds read low. B-score at 10 µM. 340,000 tested, 0.84% active. AID 602410, 2012;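 active means B-score under library mean minus 4 SD, starting fluorescence ratio at most library mean plus 5 SD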;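 further: more negative B-score means stronger inhibition of thallium flux through KCNK3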
Target sequence (O14649 whole entry, looked up): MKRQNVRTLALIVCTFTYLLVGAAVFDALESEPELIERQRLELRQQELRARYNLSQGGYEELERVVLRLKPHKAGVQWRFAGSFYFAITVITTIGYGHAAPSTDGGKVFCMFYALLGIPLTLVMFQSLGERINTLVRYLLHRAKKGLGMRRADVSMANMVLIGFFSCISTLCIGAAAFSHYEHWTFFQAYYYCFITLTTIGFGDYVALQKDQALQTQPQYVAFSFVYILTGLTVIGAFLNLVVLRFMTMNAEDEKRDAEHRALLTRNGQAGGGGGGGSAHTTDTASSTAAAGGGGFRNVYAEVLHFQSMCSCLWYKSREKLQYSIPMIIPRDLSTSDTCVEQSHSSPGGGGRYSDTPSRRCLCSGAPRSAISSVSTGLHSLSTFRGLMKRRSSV
KCNK9 inh: KCNK9 potassium channel inhibitors, primary screen, HEK293 cells, thallium flux; FluxOR thallium flux fluorescence; active compounds read low; B-score at 10 µM; Potassium channel subfamily K member 9 (Homo sapiens), Q9NPC2; 310,000 tested, 1.2% active;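 active means ratio B-score over 3 SD below the library mean, with starting fluorescence within 5 SD of its mean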;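 further: negative B-score means less thallium flux so channel inhibition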
KCNQ1 act: potentiators or activators of KCNQ1 channel, primary screen, cell-based, thallium flux, high-throughput; Potassium voltage-gated channel subfamily KQT member 1 (Homo sapiens), P51787; AID 2648, 2010; 310,000 tested, 0.35% active; B-score at 10 µM; CHO-K1 KCNQ1, thallium flux FluxOR fluorescence; active compounds read high;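 active means fluorescence ratio B-score, a plate-corrected score, at least three library SD, with initial intensity B-score within 5 SD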
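Material: CHO-K1 cells stably expressing KCNQ1. Medium: assay buffer for compound exposure, DMSO matched across wells. Reagent: K+/Tl+ depolarizing stimulus. Compound dosing: single-concentration screen. Times: 37 °C overnight plating, 90-min dark dye load, 20-min compound pretreatment. Technique: FluxOR Tl+ flux fluorescence.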
KCNQ1 block: inhibitors of human KCNQ1 channel, primary screen, cell-based, thallium flux, high-throughput; CHO-K1 KCNQ1, FluxOR thallium flux fluorescence; active compounds read high; B-score at 10 µM; Potassium voltage-gated channel subfamily KQT member 1 (Homo sapiens), P51787; AID 2642, 2010; 310,000 tested, 1.3% active;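 active means compounds whose thallium flux B-score, printed positive for inhibition, exceeds three library SD while starting fluorescence stays within three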;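 further: channel opened by potassium depolarization with thallium stimulus after 20 min compound exposure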
Kir21 inh: inhibitors of mouse Kir2.1 inward-rectifier potassium channel | B-score at 10 µM | AID 1672, 2009 | HEK293-Kir2.1, FluxOR thallium flux fluorescence; active compounds read low | 310,000 tested, 0.85% active;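 active means fluorescence ratio B-score at or below minus 3 SD of library scores, with starting-brightness B-score within 2 SD, cut at about -4.2 in these data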;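 further: channel flux triggered by added potassium and thallium sulfate stimulus; B-score of peak minus minimum fluorescence over baseline after thallium stimulus; more negative B-score means stronger Kir2.1 block with less thallium influx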
hERG rescue: hERG rescue from dofetilide block, primary screen, cell-based, CHO-hERG, FluxOR thallium flux, dofetilide IC70 | activation (rescue from dofetilide block), less the hit threshold, % at 10 µM | dofetilide IC70 present | Voltage-gated inwardly rectifying potassium channel KCNH2 (Homo sapiens), Q12809 | AID 1511, 2009 | 310,000 tested, 0.51% active;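 active means activation above the mean of controls blocked by dofetilide plus 5 SD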;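 further: thallium influx through hERG after potassium depolarization seen as dye fluorescence rise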
KCNK9 block conf: KCNK9 potassium channel inhibitors, confirmation, HEK293 cells, thallium flux, duplicate; shares compounds with KCNK9 inh; AID 492992, 2010; FluxOR thallium flux fluorescence; 4,900 tested, 43% active; inhibition, % at 10 µM;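 active means thallium signal inhibited by more than 5 SD of the compound-free buffer control wells, on both duplicate plates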;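 further: 0% = assay buffer control wells without compound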
Kir2-1 spec: mouse Kir2.1 channel inhibition, confirmation, selectivity assay for KCNK9 modulator project, cell-based, HEK293, thallium flux | Kir2.1 cells, FluxOR thallium flux fluorescence | shares compounds with KCNK9 inh | inhibition, % at 10 µM | 4,900 tested, 4% active;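 active means thallium signal drop more than 5 SD beyond the mean of the no-compound control wells, seen in both duplicate plates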;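 further: signal is fluorescence rise after thallium addition divided by baseline fluorescence; plate controls were assay buffer only for no effect and full block by chlorpromazine control for full effect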
HEK293 Tl ctr: thallium flux in non-induced HEK293 cells, confirmation, counter-screen for KCNK9 inhibitor project, cell-based, second counter screen, non-induced KCNK9-HEK293; shares compounds with KCNK9 inh; inhibition, % at 10 µM; 4,900 tested, 40% active; FluxOR thallium flux; AID 492997, 2010;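 active means thallium signal drop beyond 5 SD of the untreated control mean, on both duplicate plates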;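 further: plate controls were buffer only IC0 wells for no effect and SID17386958 at its maximal inhibitory level for full effect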
KCNK3 confirm: retest of human KCNK3 channel inhibitors, confirmation, CHO cells, FluxOR thallium flux, triplicate; 2,400 tested, 99% active; shares compounds with KCNK3 block; ratio percent of control, % at 10 µM; FluxOR fluorescence; 0% buffer, 100% carvedilol maximal block;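 active means ratio percent of control, averaged over triplicates, above buffer control mean plus 5 SD, cut at about 64% in these data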;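 further: ratio is the fluorescence rise from min to max over baseline after thallium stimulus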
KCNK3 uninduced: thallium flux inhibition in non-induced cells, primary screen, counter-screen for KCNK3 inhibitor project, cell-based, non-induced KCNK3 line, FluxOR thallium, triplicate; shares compounds with KCNK3 block; non-induced KCNK3 parental cells; active compounds read low; thallium flux ratio (lower = more inhibition) at 10 µM; 2,400 tested, 40% active;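 active means thallium flux ratio, averaged over three wells, more than 5 SD below the buffer control mean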;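 further: host cells are CHO cells without KCNK3 induction; ratio is peak minus trough fluorescence over baseline then normalized to buffer controls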
* hit, by the source's call; i = inactive; · = no result given.

SMILES	KCNK3 block	KCNK9 inh	KCNQ1 act	KCNQ1 block	Kir21 inh	hERG rescue	KCNK9 block conf	Kir2-1 spec	HEK293 Tl ctr	KCNK3 confirm	KCNK3 uninduced
Cc1cc(C(=O)N/N=C/c2ccc(-c3cccc(Br)c3)o2)n[nH]1	-11*	-17*	i	i	0.55	-14	44%*	i	i	87*	i
O=C(COC(=O)c1c2c(nc3ccccc13)CCCC2)c1cccs1	-12*	-10*	i	i	0.61	-18	54%*	i	i	138*	0.12*
Nc1ncnc2c1ncn2[C@@H]1O[C@H](CNS(=O)(=O)c2cc(S(=O)(=O)c3ccccc3)cs2)[C@@H](O)[C@H]1O	i	·	·	·	·	·	·	·	·	·	·
COc1ccc(N2CCN(S(=O)(=O)c3ccc(OC)cc3)CC2)cc1	i	i	i	i	-0.92	-6	·	·	·	·	·
C=CCn1ccc(=O)nc1SC	i	·	·	·	·	·	·	·	·	·	·
CCOC(=O)C(C)Sc1cc(CS(=O)(=O)c2ccccc2)nc(-c2ccccc2)n1 (configuration not stated)	-8.8*	-10*	i	i	-0.01	-8	58%*	i	28%*	125*	i
COc1ccc(N(CC(=O)N/N=C/c2ccc(OC)c(OC)c2)S(=O)(=O)c2ccccc2)cc1	i	i	i	i	0.43	-6	·	·	·	·	·
COc1cc(CNCc2cccs2)ccc1OCc1ccccc1	i	i	i	i	-3	-10	·	·	·	·	·
CC1(C)CC(NCCC(c2ccccc2)c2ccco2)CCO1 (configuration not stated)	i	i	i	i	-0.07	-7	·	·	·	·	·
O=C(/C=C/Nc1ccccc1C(F)(F)F)c1ccco1	-9.1*	-8.8*	i	i	0.52	-1	i	i	i	90*	i
CCOC(=O)c1c(CN(C)C)n(-c2ccc(C)cc2)c2cc(Br)c(O)cc12	i	i	i	i	-0.28	-9	·	·	·	·	·
CCCCOc1ccc2c(C)cc(=O)oc2c1OCCCC	-9.4*	-25*	i	7*	0.71	-12	76%*	i	36%*	119*	0.14*
O=S1(=O)C=C(Oc2ccc3ccccc3c2)c2ccccc21	-9.7*	-9.6*	i	i	0.26	-16	40%*	i	42%*	107*	i
COc1ccc(CN(C)CC(=O)NC(=O)NCc2ccccc2)c(OC)c1	i	i	i	i	-1.8	-5	i	i	i	·	·
CCCn1c2c(c(O)c(C(=O)Nc3ncccc3C)c1=O)CCCC2	i	i	i	i	0.9	-14	·	·	·	·	·
CCc1ccc(NC(=O)CN(N=Nc2nonc2C)c2nonc2C)cc1	-11*	-9*	i	i	0.58	-14	64%*	i	34%*	115*	i
COc1ccc(C(=O)Nc2ccccc2N2CCOCC2)cc1[N+](=O)[O-]	i	i	i	i	1.5	-2	·	·	·	·	·
C=CCn1c(NS(=O)(=O)c2ccccc2)c(S(=O)(=O)c2ccc(C)cc2)c2nc3ccccc3nc21	i	i	i	i	-0.53	-6	·	·	·	·	·
CC1CCN(C(=O)N2c3ccccc3Sc3ccccc32)CC1	-11*	-9.3*	i	11*	-0.01	-18	58%*	i	46%*	113*	0.13*
O=C(NNC(=O)c1cc(-c2ccc(Cl)cc2)nc2ccccc12)c1csc(N2CCOCC2)n1	-9*	-10*	i	i	0.14	-17	28%*	i	i	80*	i
CC(=O)Nc1nc2n(n1)C(c1ccccc1)C=C(c1ccccc1)N2 (configuration not stated)	i	i	i	i	-0.16	-1	·	·	·	·	·
CCc1c(C)sc2nc3c(C(=O)N4CCOCC4)cc(C(=O)c4cc(F)ccc4O)cn3c(=O)c12	-8.8*	-13*	i	i	-2.2	-6	i	i	24%*	96*	i
O=C(NC(NC1CCS(=O)(=O)C1)C(Cl)(Cl)Cl)c1cccc(Cl)c1 (configuration not stated)	i	i	i	i	-2.3	-8	·	·	·	·	·
COc1ccc(CCNC(=O)c2c(O)c3ccccc3n(C)c2=O)cc1	i	i	i	i	0.85	-8	i	i	i	·	·
COC(=O)c1sccc1NC(=S)N1C(C)CCCC1C (configuration not stated)	i	i	i	i	0.01	-13	·	·	·	·	·
CCn1nc(C)c(NC(=O)/C=C/c2cnn(C)c2C)c1C	i	i	i	i	-0.52	-5	·	·	·	·	·
CC(C)(C)n1nnnc1C(c1cccs1)N1CCCC2(CCCCC2)C1 (configuration not stated)	-9.1*	-17*	i	i	2.4	-5	40%*	i	40%*	125*	0.13*
CCc1cc2c(CN(C)Cc3ccccc3F)cc(=O)oc2cc1O	-15*	-8.5*	i	i	-5.9*	-20	42%*	i	i	114*	0.16*

Screens as filed in PubChem.
